Screening data from PubChem.
A selection: hits, their analogues and other compounds. The true share with any hit is near 1.2%.
PfG6PD inh: PfG6PD (Plasmodium falciparum) enzyme inhibition | PfGluPho enzyme, NADPH resazurin-diaphorase fluorescence | inhibition, % at 20 µM | hit rate 0.78% among 350,000 | AID 504690;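 active means inhibition reaching at least a set limit at 20 µM in the primary screen, cut at about 59% in these data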;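 further: 0% = DMSO wells with substrate and 100% = DMSO wells lacking glucose-6-phosphate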
HKDC1 inh: HKDC1 (human) hexokinase inhibition. recombinant HKDC1, G6PDH/diaphorase resazurin coupled fluorescence. inhibition, % at 20 µM. hit rate 0.16% among 340,000. AID 493160;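 active means inhibition above about 35% when tested at 20 µM, limit read from the data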;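 further: plate controls were DMSO wells with enzyme for no effect and DMSO wells lacking enzyme for full effect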
Target sequence (Q2TB90 whole entry, looked up): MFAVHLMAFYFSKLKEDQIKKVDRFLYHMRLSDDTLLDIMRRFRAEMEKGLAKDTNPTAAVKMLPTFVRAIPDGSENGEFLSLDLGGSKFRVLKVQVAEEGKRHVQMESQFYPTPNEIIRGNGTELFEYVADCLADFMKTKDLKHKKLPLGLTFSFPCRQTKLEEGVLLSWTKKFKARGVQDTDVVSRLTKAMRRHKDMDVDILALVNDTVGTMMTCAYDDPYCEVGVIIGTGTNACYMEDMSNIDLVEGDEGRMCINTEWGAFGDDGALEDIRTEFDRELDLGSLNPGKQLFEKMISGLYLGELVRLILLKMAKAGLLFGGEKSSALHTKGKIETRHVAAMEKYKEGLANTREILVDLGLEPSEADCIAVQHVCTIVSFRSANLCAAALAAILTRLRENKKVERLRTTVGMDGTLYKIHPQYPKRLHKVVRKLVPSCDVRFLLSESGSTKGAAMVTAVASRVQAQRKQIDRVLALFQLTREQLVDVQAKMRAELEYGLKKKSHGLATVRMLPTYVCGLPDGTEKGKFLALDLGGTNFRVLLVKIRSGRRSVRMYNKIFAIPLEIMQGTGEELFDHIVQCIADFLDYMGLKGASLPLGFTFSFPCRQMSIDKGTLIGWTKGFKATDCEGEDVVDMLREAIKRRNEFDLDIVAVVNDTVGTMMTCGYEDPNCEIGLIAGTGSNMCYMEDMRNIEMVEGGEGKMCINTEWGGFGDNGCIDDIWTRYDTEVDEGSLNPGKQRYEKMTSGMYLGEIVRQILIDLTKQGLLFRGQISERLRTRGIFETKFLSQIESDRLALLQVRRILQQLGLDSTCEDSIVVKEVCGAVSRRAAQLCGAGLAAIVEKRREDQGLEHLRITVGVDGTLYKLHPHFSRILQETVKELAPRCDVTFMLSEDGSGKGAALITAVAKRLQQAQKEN
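test system = in-house recombinant HK5 (HKDC1) enzyme | amount = HKDC1 at 5 µg/mL | control set = DMSO-enzyme wells negative, buffer-substituted wells positive | compound = one dose of 20 µM, 1% DMSO | schedule = reaction time 90 min, room temperature, protected from light | technique = resorufin fluorescence at 613 nm | reagent = glucose with 1 mM ATP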
Diaph inh CS: diaphorase inhibition or chemical oxidation counter-screen; diaphorase resazurin-to-resorufin fluorescence, NADH, 16 min; bacterial (C. kluyveri) enzyme, not human; inhibition, % at 20 µM; hit rate 0.69% among 190,000;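 active means primary screen inhibition at 20 µM above a set limit, cut at about 50% in these data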;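 further: plate controls were DMSO with full reaction for no effect and wells lacking NADH for full effect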
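System: Bacterial diaphorase enzyme (C. kluyveri) | Incubation: 16-min room-temperature incubation before reading | Benchmarks: No-NADH positive control and DMSO neutral control | Measured by: Resorufin fluorescence 544/590 nm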
G6PDH counter: counter-screen for G6PDH assay hits: L. mesenteroides G6PDH inhibition; inhibition, % at 5 µM; Purified L. mesenteroides G6PDH, diaphorase/resazurin coupled fluorescence, 45 min; hit rate 0.12% among 200,000; AID 1020; in the data active means inhibition above about 50%
PfG6PD confirm: PfG6PD inhibition, single-dose confirmed; hit rate 34% among 2,400; shares compounds with PfG6PD inh; inhibition, % at 20 µM; recombinant PfGluPho, NADPH-diaphorase-resazurin fluorescence;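 active means inhibition of at least 50% at 20 µM in any single replicate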;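 further: 0% = DMSO with substrate and 100% = DMSO lacking glucose-6-phosphate substrate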
Diaphorase 10uM: counter-screen for P. falciparum G6PD inhibitors: diaphorase inhibitors, oxidizers; shares compounds with PfG6PD inh; inhibition, % at 20 µM; hit rate 39% among 820; diaphorase-coupled resazurin reduction, fluorescence, NADPH 10 uM; AID 504862;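 active means average inhibition reaching 50% or more with the compound at 20 µM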;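 further: resorufin red fluorescence formed as diaphorase reduces resazurin using NADPH; 0% = DMSO with enzyme and 100% = DMSO without enzyme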
Diaphorase 30uM: counter-screen for P. falciparum G6PD inhibitors: diaphorase inhibitors, oxidizers. shares compounds with PfG6PD inh. Diaphorase/resazurin coupled assay, resorufin fluorescence, 30 uM NADPH. inhibition, % at 20 µM. hit rate 29% among 820. AID 504863;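 active means inhibition averaging 50% or more, tested at 20 µM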;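 further: 0% = DMSO with enzyme and 100% = DMSO wells lacking diaphorase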
Numbers without * were called inactive; . = not tested or not shown.

SMILES	PfG6PD inh	HKDC1 inh	Diaph inh CS	G6PDH counter	PfG6PD confirm	others
CCc1ccc(OCC(=O)N/N=C/c2cc([N+](=O)[O-])ccc2N2CCOCC2)cc1	96*	12	19	-16	56*	Diaphorase 10uM=49;Diaphorase 30uM=34
O=C(Cc1cccs1)Nc1cccc(-c2nc3cc4ccccc4cc3[nH]2)c1	63*	-3	19	7	7
CSc1nc(-c2ccccc2)nc(SC)c1C(C)=O	-6	4	2	4	.
O=C(CCc1ccc(O)c(O)c1)N/N=C/c1ccc2c(c1)OCO2	62*	5	.	.	34
Cn1ncc(Cl)c1C(=O)N/N=C/c1cccc(OC2CSC2)c1	109*	4	3	0	85*	Diaphorase 10uM=76*;Diaphorase 30uM=64*
COc1ccccc1/C=N/NC(=O)c1nnn(-c2nonc2N)c1-c1cccs1	93*	5	.	.	55*	Diaphorase 10uM=85*;Diaphorase 30uM=67*
CCSc1nnc(NC(=O)c2ccccc2)s1	62*	-5	16	1	21
O=C(O)c1ccccc1-c1cn2cc(Cl)ccc2n1	8	-10	7	6	.
O=c1[nH]nc(CNc2ccc(O)cc2)c2ccccc12	59*	15	28	9	48*	Diaphorase 10uM=1;Diaphorase 30uM=6
Cn1cnc(C(=O)NCc2ccccc2)c1C(=O)NCc1ccccc1	0	-2	.	.	.
COc1ccc(CCn2c(NN)nc3c2c(=O)[nH]c(=O)n3C)cc1	103*	3	.	.	88*	Diaphorase 10uM=-6;Diaphorase 30uM=-2
CN=c1scc(-c2ccccc2F)n1/N=C/c1ccc[nH]1	7	0	27	8	.
CCOC(=O)C1CCCN(C(=O)C2CCN(S(=O)(=O)c3c(C)noc3/C=C/c3ccccc3F)CC2)C1 (centres undefined)	-6	2	.	.	.
Cc1ccc(-c2nc3ccc([N+](=O)[O-])cc3[nH]2)cc1	99*	0	9	-6	38
Cn1c(=O)c2c([nH]c(=S)n2CCCc2ccccc2)n(C)c1=O	68*	-6	.	.	53*	Diaphorase 10uM=-34;Diaphorase 30uM=-26
CCn1c(SCC(=O)Nc2ccc3c(c2)OCO3)nnc1-c1cnccn1	83*	-2	6	1	46
Cc1nnc(N/N=C/c2cc(C)n(-c3ccc(F)cc3)c2C)n1N	78*	-9	36	13	45
CC(=O)N1CC[n+]2c(-c3ccc(Cl)cc3Cl)csc21	59*	-1	15	-4	-9
COc1ccc(/C=C/c2nc3ccccc3n2Cc2ccc(OC)c(OC)c2)cc1	66*	4	8	-4	49*	Diaphorase 10uM=43;Diaphorase 30uM=30
Cc1ccc(S(=O)(=O)N2CCOCC2)cc1NC(=O)CSc1ccc(Cl)cc1	0	-2	.	.	.
COc1ccccc1-n1c(=O)oc2ccc(Cl)cc2c1=O	61*	0	-6	2	27
COCC(C)n1c(C)cc(C(=O)CSc2nc(C)c(C)c(C)n2)c1C (centres undefined)	60*	-2	.	.	-12
S=C(NN=Cc1ccccn1)N(Cc1ccccn1)Cc1ccccn1	80*	-36	.	.	55*	Diaphorase 10uM=-9;Diaphorase 30uM=-1
Clc1ccccc1-c1nnc2sc(CCc3ccccc3)nn12	60*	-1	1	-6	21
Cc1ccc(C)c(-n2c(N)c(C(N)=O)sc2=S)c1	4	0	.	.	.
SMILES	PfG6PD inh	HKDC1 inh	Diaph inh CS	G6PDH counter	PfG6PD confirm	others
N#Cc1c(C#N)c(SSc2c(C#N)c(C#N)c(N)n2-c2ccccc2)n(-c2ccccc2)c1N	111*	-1	.	.	61*	Diaphorase 10uM=-12;Diaphorase 30uM=-18
COc1ccc(Nc2ccnc3ccccc23)cc1	12	-3	-13	0	.
COc1cccc(C(=O)NC2CC3CCCC(C2)N3CC(=O)Nc2ccc(N(C)C)cc2)c1 (centres undefined)	6	-2	11	4	.
O=S(=O)(c1cccs1)N1CCCc2cccc(O)c21	93*	25	13	14	26
CCOC(=O)C1CCN(C(=O)COC(=O)CSc2ccc([N+](=O)[O-])cc2)CC1	42	0	.	.	.
O=C(Nc1ccccc1OC(F)F)c1cccc(S(=O)(=O)N2CCCC2)c1	12	-4	.	.	.
Cc1cc(C(=O)CSc2nnc(-c3ccco3)o2)c(C)n1-c1ccc2c(c1)OCCO2	75*	2	31	2	36
COc1nc(N)nc(N)c1NS(=O)(=O)c1ccc(C)cc1	2	-6	.	.	.
CCOC(=O)c1ccc(NC(=O)c2cccc(S(=O)(=O)N3CCOCC3)c2)cc1	18	-1	32	11	.
COc1cccc2c1nc(C)c1cc(C)oc12	-17	-3	8	0	.
Cc1ccccc1P(=O)(c1ccccc1)c1ccccc1C	-5	.	.	.	.
CC(C)(C)C1=Nn2c(nnc2-c2n[nH]c3c2CCC3)SC1	60*	8	19	-7	12
CCOc1ccccc1-n1c(=S)sc2c(=O)n(-c3ccc(C)cc3)c(=S)[nH]c21	98*	-1	47	-5	78*	Diaphorase 10uM=56*;Diaphorase 30uM=51*
Cc1ccc(/C=C/C(=O)N2CC(=O)Nc3ccccc32)o1	72*	0	-3	5	23
O=C(CSC(=S)N1CCOCC1)Nc1ccc(S(=O)(=O)Nc2ncccn2)cc1	-16	-8	.	.	.
CC(=O)c1ccc(N2CCN(CN3C(=O)CC4(CCCC4)C3=O)CC2)c(F)c1	21	8	.	.	.
O=C1Nc2ccc(S(=O)(=O)NCc3ccco3)c3cccc1c23	63*	22	.	.	44
C=CC[C@H](CC(=O)OC(C)(C)C)C(=O)OC[C@H]1CCCN1C(=O)[C@@H](CC=C)CC(=O)N(CCO)Cc1ccccc1	7	-6	.	.	.
CNC(=S)NNC(=O)c1cc(-c2cccnc2)nc2ccccc12	18	-2	.	.	.
Cc1sc2nc(CSC(C)C(=O)NC3(C#N)CCCCC3)[nH]c(=O)c2c1C (centres undefined)	6	7	.	.	.
Cc1n[nH]c(=S)n1/N=C/c1ccc(-c2ccccc2[N+](=O)[O-])o1	17	-2	50	7	.
O=c1[nH]c2ccc(NCc3ccccc3OCc3ccc(Cl)cc3)cc2[nH]1	73*	18	.	.	47*	Diaphorase 10uM=-9;Diaphorase 30uM=0
Cc1ccc(-c2csc(NC(=O)/C=C/c3ccco3)c2C(=O)O)cc1	93*	5	2	6	58*	Diaphorase 10uM=58*;Diaphorase 30uM=59*
Cc1cccc(NC2=C(NC(=O)c3ccccc3)C(=O)c3ccccc3C2=O)c1	83*	10	34	-18	69*	Diaphorase 10uM=41;Diaphorase 30uM=41
O=c1c2ccccc2sn1-c1ccc(S(=O)(=O)N2CCCCC2)cc1	111*	-4	.	.	83*	Diaphorase 10uM=5;Diaphorase 30uM=-13
COc1ccc(NCc2cc3ccccc3[nH]c2=O)cc1	25	4	31	23	.
O=C(CSc1nc2ccccc2n1CCc1ccccc1)N1CCOCC1	12	-8	12	-10	.
O=C(N/N=C/c1cccc([N+](=O)[O-])c1)C(=O)N1CCCCCC1	80*	-1	.	.	58*	Diaphorase 10uM=60*;Diaphorase 30uM=47
